# In ChEMBL document CHEMBL4351018, “Novel phenanthridin-6(5H)-one derivatives as potent and selective BET bromodomain inhibitors: Rational design, synthesis and biological evaluation” (Eur J Med Chem, 2019):
# pIC50: −log10 of the molar value.
# Key:
# [1] = Half life in Sprague-Dawley rat at 2.5 mg/kg, iv measured for 0.083 to 24 hrs by LC-MS/MS analysis; type: ADME, organism-based; details: in vivo
# [2] = Oral bioavailability in Sprague-Dawley rat at 10 mg/kg measured for 0.083 to 24 hrs by LC-MS/MS analysis; type: ADME, organism-based; details: in vivo
# [3] = MRT (0 to t) in Sprague-Dawley rat at 10 mg/kg, po measured for 0.083 to 24 hrs by LC-MS/MS analysis; type: ADME, organism-based; details: in vivo
# A549 [4] = test: Induction of apoptosis in human A549 cells assessed as necrotic cells at 0.3 uM incubated for 48 hrs by annexin V-FITC/PI double staining based flow cytometric analysis (reference value: 0%); type: functional
# Peregrin (Homo sapiens) = target: T1, Peregrin (Homo sapiens) (UniProt P55201); test: Binding affinity to BRPF1B (unknown origin) at 20 uM by Alpha screen assay relative to control
# T1 sequence (whole entry): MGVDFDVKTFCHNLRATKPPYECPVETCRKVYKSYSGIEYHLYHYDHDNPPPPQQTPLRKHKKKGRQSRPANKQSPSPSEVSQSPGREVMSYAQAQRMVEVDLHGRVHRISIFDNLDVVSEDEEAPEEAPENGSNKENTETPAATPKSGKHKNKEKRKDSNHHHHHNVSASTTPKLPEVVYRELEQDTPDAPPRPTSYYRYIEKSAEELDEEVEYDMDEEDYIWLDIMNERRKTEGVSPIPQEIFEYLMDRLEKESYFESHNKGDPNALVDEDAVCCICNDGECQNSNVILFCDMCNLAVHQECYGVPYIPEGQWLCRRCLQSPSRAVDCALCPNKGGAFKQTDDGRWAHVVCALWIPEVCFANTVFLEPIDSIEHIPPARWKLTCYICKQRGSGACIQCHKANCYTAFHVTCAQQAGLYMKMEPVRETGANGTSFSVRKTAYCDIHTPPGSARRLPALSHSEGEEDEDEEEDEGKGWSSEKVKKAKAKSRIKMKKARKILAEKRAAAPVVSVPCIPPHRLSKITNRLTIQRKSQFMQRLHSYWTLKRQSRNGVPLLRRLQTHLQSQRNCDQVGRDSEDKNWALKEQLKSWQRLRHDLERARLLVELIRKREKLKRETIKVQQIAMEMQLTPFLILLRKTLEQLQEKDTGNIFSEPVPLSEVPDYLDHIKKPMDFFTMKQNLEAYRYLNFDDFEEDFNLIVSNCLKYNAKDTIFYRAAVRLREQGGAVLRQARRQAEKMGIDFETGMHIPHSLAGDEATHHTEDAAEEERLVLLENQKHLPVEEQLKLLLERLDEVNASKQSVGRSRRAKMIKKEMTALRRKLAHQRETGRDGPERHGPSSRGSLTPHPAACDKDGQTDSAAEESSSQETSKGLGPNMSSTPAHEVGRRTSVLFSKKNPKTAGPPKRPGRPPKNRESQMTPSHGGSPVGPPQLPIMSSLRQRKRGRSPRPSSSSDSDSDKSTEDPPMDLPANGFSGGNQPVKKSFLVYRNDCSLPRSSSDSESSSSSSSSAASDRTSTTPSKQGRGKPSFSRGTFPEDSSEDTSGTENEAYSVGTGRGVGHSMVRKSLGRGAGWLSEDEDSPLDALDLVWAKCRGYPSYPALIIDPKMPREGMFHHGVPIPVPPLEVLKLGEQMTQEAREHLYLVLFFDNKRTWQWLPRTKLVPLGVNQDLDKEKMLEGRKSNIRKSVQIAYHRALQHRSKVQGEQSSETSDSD
# [5] = target: Bromodomain testis-specific protein (Homo sapiens) (UniProt Q58F21); test: Binding affinity to BRDT bromodomain 2 (unknown origin) at 20 uM by Alpha screen assay relative to control
# SGC-7901 = test: Antiproliferative activity against human SGC7901 cells incubated for 48 hrs by MTT assay; type: functional, cell-based; details: SGC-7901, 48 h
# Outline: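 Cells kept in DMEM or RPMI 1640 with 10% FBS at 37 °C, 5% CO2. MTT added for 4 h at 37 °C, formazan dissolved in DMSO, OD read at 570 nm. Survival % taken relative to blank and control wells. Triplicate runs; IC50 from curve fit.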
# [6] = target: T2, Bromodomain-containing protein 4 (Homo sapiens, UniProt O60885); test: Inhibition of recombinant human His-tagged BRD4 bromodomain 1/2 (2 to 1362 residues) expressed in […] insect cells using biotinylated H4(1 to 21)K5/8/12/16Ac peptide as substrate preincubated for 30 mins followed by substrate addition and measured after 30 mins by Alpha screen assay
# [7] = target: Bromodomain-containing protein 3 (Homo sapiens) (UniProt Q15059); test: Binding affinity to BRD3 bromodomain 2 (unknown origin) at 20 uM by Alpha screen assay relative to control
# A549 [8] = test: Induction of apoptosis in human A549 cells assessed as viable cells at 3.0 uM incubated for 48 hrs by annexin V-FITC/PI double staining based flow cytometric analysis (reference value: 98.2%); type: functional; details: A549, 48 h, read-out: Activity
# A549 [9] = test: Induction of apoptosis in human A549 cells assessed as late apoptotic cells at 0.3 uM incubated for 48 hrs by annexin V-FITC/PI double staining based flow cytometric analysis (reference value: 0.039%); type: functional
# [10] = Tmax in Sprague-Dawley rat at 2.5 mg/kg, iv measured for 0.083 to 24 hrs by LC-MS/MS analysis; type: ADME, organism-based; details: in vivo
# [11] = target: T2, Bromodomain-containing protein 4; test: Binding affinity to recombinant human His-tagged BRD4 bromodomain 1 expressed in […] insect cells using biotinylated H4(1 to 21)K5/8/12/16Ac peptide as substrate at 20 uM preincubated for 30 mins followed by substrate addition and measured after 30 mins by Alpha screen assay relative to control
# [12] = AUC (0 to infinity) in Sprague-Dawley rat at 2.5 mg/kg, iv measured for 0.083 to 24 hrs by LC-MS/MS/MS analysis; type: ADME, organism-based; set-up: dose 2.5 mg/kg, time infinity, route intravenous; details: in vivo
# A549 [13] = test: Induction of apoptosis in human A549 cells assessed as necrotic cells at 1.0 uM incubated for 48 hrs by annexin V-FITC/PI double staining based flow cytometric analysis (reference value: 0%); type: functional
# [14] = Apparent clearance in Sprague-Dawley rat at 2.5 mg/kg, iv measured for 0.083 to 24 hrs by LC-MS/MS analysis; type: ADME, organism-based; details: in vivo, read-out: CL(app) (converted)
# A549 [15] = test: Induction of apoptosis in human A549 cells assessed as early apoptotic cells at 0.3 uM incubated for 48 hrs by annexin V-FITC/PI double staining based flow cytometric analysis (reference value: 1.76%); type: functional
# [16] = MRT (0 to t) in Sprague-Dawley rat at 2.5 mg/kg, iv measured for 0.083 to 24 hrs by LC-MS/MS analysis; type: ADME, organism-based; details: in vivo
# [17] = Volume of distribution at steady state in Sprague-Dawley rat at 10 mg/kg, po measured for 0.083 to 24 hrs by LC-MS/MS analysis; type: ADME, organism-based; details: in vivo
# Chain of Bromodomain-containing protein 3 (Homo sapiens) (Q15059 2-726 limits assumed): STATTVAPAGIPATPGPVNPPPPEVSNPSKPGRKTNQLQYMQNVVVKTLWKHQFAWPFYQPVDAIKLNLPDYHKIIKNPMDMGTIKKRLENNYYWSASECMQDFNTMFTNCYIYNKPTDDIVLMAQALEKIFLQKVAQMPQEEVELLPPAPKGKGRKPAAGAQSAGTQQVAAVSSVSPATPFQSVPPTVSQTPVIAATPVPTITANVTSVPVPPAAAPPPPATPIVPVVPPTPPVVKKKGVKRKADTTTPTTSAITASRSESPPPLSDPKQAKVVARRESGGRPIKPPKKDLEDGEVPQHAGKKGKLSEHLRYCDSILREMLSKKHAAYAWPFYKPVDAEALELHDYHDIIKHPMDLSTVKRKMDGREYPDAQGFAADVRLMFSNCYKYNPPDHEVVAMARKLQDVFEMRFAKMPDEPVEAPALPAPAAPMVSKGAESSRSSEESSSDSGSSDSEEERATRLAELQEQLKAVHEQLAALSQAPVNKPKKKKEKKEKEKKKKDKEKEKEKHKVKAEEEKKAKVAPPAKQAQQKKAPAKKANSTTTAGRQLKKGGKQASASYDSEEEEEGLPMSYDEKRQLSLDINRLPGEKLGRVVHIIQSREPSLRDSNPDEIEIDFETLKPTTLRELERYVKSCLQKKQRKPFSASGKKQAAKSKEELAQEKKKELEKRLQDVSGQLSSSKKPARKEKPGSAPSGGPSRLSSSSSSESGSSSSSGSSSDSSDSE
smiles,measurement,setting,value
COc1ccc(Cl)cc1S(=O)(=O)Nc1ccc2[nH]c(=O)c3ccccc3c2c1,half-life,[1],10.4 h
same,bioavailability,[2],36.6%
same,MRT last,[3],7.52 h
same,Activity,A549 [4],0.02%
same,Activity,Peregrin (Homo sapiens),> 30%
same,Activity,[5],> 70%
same,pIC50,SGC-7901,5.27
same,pIC50,[6],6.62
same,Activity,[7],> 70%
same,viability at 3 µM,A549 [8],24.6%
same,Activity,A549 [9],2.63%
same,Tmax,[10],4.98 min
same,Activity,[11],> 70%
same,AUC(0-inf),[12],505 ng·h/mL
same,Activity,A549 [13],0.044%
same,clearance,[14],85.8 mL/min/kg
same,Activity,A549 [15],27.7%
same,MRT last,[16],7.93 h
same,Vdss,[17],97.34 L/kg
